Data from ChEMBL document CHEMBL1133697, “New selective and potent 5-HT(1B/1D) antagonists: chemistry and pharmacological evaluation of N-piperazinylphenyl biphenylcarboxamides and biphenylsulfonamides” (J Med Chem, 2000).

Assays:
[1] = target: T1, 5-hydroxytryptamine receptor 1A (Rattus norvegicus, UniProt P19327); experiment: Inhibition activity against 5-hydroxytryptamine 1A receptor in rat hippocampus membranes using radio binding assays; assay type: cell membranes, Membrane
T1 sequence (P19327 whole entry): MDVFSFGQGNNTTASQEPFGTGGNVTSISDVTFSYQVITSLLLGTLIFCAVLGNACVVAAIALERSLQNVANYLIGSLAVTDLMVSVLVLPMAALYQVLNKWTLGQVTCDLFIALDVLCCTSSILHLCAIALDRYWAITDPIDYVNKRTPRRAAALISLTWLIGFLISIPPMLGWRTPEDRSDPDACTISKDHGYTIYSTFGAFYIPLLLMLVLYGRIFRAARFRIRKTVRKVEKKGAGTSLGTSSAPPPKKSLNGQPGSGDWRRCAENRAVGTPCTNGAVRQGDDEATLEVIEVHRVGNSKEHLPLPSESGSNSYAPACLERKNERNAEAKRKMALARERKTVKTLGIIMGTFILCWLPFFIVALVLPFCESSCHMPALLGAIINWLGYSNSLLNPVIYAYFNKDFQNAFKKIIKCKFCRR
In short: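 Displacement of 0.5 nM [3H]8-OH-DPAT from 5-HT1A sites in rat hippocampal membranes, following a previously reported method. IC50 in nM, mean of at least 3 determinations ±SEM unless indicated otherwise.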

[2] = target: Serotonin (5-HT) receptor (Homo sapiens) (UniProt P30939+P41595+Q13639+P28222+P46098+P08908+P28221+P28223+P28335+P28566+P34969+P50406+P47898+A5X5Y0+O95264+Q70Z44+Q8WXA8); experiment: 5-hydroxytryptamine level in K+ induced 5-hydroxytryptamine release in guinea pig cortex.; assay type: functional, tissue-based; conditions: Cavia porcellus, target entry is the homologue from another species
In short: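 Guinea pig (male Dunkin-Hartley) cerebral cortex slices loaded with [3H]5-HT for 30 min, then superfused with oxygenated Krebs solution. Two 4-min 30 mM K+ pulses at 68 and 108 min (S1, S2). Sumatriptan 3 µM, alone or with test compound at 30 nM, 300 nM or 3 µM, given before and during S2. Tabulated value is at 300 nM, reported as % of control S2/S1 ratio; mean (SEM) of 3-4 determinations.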

[3] = Partition coefficient (logP); conditions: octanol/water
[4] = pA2 value for the effect in RSV model.; assay type: functional
In short: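 Isolated rabbit saphenous vein segments were held in organ baths and given two cumulative sumatriptan concentration-response curves. The second curve was run after 60 min incubation with antagonist or vehicle. Apparent pA2 was derived from a single antagonist concentration in at least three preparations.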

[5] = Partition coefficient (logD7.4); conditions: octanol/water, pH 7.4
[6] = target: 5-hydroxytryptamine receptor 1B (Rattus norvegicus, UniProt P28564); experiment: Inhibition affinity against 5-HT-1B receptor in rat frontal cortex using radio binding assay; assay type: tissue-based
Sequence of 5-hydroxytryptamine receptor 1B (P28564 whole entry): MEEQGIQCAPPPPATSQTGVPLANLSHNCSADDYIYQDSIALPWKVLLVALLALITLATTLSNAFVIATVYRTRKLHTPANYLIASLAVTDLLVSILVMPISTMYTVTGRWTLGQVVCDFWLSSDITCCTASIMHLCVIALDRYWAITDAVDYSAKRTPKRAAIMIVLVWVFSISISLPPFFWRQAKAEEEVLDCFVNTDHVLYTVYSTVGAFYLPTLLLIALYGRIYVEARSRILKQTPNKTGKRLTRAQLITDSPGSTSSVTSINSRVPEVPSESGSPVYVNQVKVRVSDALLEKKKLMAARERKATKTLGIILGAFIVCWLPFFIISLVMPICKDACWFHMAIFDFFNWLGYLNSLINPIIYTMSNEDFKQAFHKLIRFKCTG

[7] = target: Sodium-dependent serotonin transporter (Homo sapiens, UniProt P31645); experiment: Inhibition of 5-hydroxytryptamine reuptake
Sequence of Sodium-dependent serotonin transporter (P31645 whole entry): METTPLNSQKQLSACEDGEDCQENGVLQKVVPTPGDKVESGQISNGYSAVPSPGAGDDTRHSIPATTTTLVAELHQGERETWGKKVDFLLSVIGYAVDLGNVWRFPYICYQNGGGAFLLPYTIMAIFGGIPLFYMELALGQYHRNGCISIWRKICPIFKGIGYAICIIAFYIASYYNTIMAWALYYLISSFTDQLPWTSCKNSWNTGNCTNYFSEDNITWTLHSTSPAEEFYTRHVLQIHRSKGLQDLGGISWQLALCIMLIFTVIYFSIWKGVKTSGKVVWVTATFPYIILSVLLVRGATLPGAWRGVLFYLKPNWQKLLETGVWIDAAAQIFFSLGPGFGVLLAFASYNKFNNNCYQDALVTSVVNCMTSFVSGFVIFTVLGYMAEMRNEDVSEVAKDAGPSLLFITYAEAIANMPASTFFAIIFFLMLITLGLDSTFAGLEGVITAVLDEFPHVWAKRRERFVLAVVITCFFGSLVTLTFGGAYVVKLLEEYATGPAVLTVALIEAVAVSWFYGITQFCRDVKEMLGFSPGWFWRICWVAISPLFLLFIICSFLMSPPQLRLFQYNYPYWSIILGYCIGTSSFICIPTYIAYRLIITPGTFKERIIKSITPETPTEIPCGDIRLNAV

Row | Compound | IC50 [1] [nM] | Control [2] [%] | logP [3] | pA2 [4] | logD [5] | IC50 [6] [nM] | IC50 [7] [nM]
1 | COc1ccc(NC(=O)c2ccc(-c3ccc(C(N)=O)cc3C)cc2)cc1N1CCN(C)CC1 | 57 | 162 | 3.6 | 10 | 3.18 | 1.3 | > 1000
2 | Cc1nc(-c2ccc(-c3ccc(C(=O)Nc4ccc(OS(=O)(=O)C(F)(F)F)c(N5CCN(C)CC5)c4)cc3)c(C)c2)no1 | > 10000 | – | 6.06 | – | 5.64 | 700 | > 1000
3 | Cc1nnc(-c2ccc(-c3ccc(C(=O)Nc4ccc(O)c(N5CCN(C)CC5)c4)cc3)c(C)c2)o1 | > 100 | 147 | 3.54 | 8 | 3.12 | 6.3 | 4700
4 | Cc1nc(-c2ccc(-c3ccc(C(=O)Nc4ccc(O)c(N5CCN(C)CC5)c4)cc3)c(C)c2)no1 | > 1000 | 122 | 4.33 | 7.3 | 3.91 | 7.3 | > 1000
5 | Cc1nc(-c2ccc(-c3ccc(C(=O)N4CCc5cc6c(cc54)C4(CCN(C)CC4)CO6)cc3)c(C)c2)no1 [SB-224289] | – | 134 | 6.29 | 7.4 | 4.64 | 2 | 4700
6 | COc1ccc(NC(=O)c2ccc(-c3ccc(-c4nnc(C)o4)cc3C)cc2)cc1N1CCN(C)CC1 | > 1000 | 147 | – | 9.1 | – | 0.93 | > 1000
7 | COc1ccc(NC(=O)c2ccc(-c3ccc(-c4noc(C)n4)cc3C)cc2)cc1N1CCN(C)CC1 [GR-127935] | 425 | – | 4.9 | 9.9 | 4.48 | 1.6 | 1000
8 | COc1ccc(NS(=O)(=O)c2ccc(-c3ccc(-c4nnc(C)o4)cc3C)cc2)cc1N1CCN(C)CC1 | 700 | 155 | 4.04 | 7 | 3.6 | 60 | > 1000
9 | Cc1nc(-c2ccc(-c3ccc(C(=O)Nc4ccc(OCCF)c(N5CCN(C)CC5)c4)cc3)c(C)c2)no1 | 5000 | 107 | 5.33 | 8.3 | 4.91 | 10 | 900
10 | COc1ccc(NC(=O)c2ccc(-c3ccc(C(=N)N)cc3C)cc2)cc1N1CCN(C)CC1 | 23 | 155 | 3.61 | 9.6 | -0.35 | 0.5 | 407
11 | Cc1nnc(-c2ccc(-c3ccc(C(=O)Nc4ccc(OS(C)(=O)=O)c(N5CCN(C)CC5)c4)cc3)c(C)c2)o1 | 7000 | 166 | 3.38 | 8.3 | 2.96 | 70 | 3800
